Test results as given in ChEMBL document CHEMBL1135931, “Rational design, synthesis, and biological activity of novel conformationally restricted vitamin D analogues, (22R)- and (22S)-22-ethyl-1,25-dihydroxy-23,24-didehydro-24a,24b-dihomo-20-epivitamin D(3)” (2002).

Assays:
Rattus norvegicus = assay: Calcemic activity (in vivo bone calcium mobilization) was measured by the rise in serum calcium in vitamin D and Ca deficient rats by colorimetric assay; format: functional; parameters: concentration or dose not given beside the values
Outline: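 Weanling male rats on vitamin D-deficient low-calcium diet (0.03% Ca, 0.6% P) for 3 weeks; single intravenous dose of 1 μg analogue in ethanol (50 μL) or vehicle alone. Serum calcium read colorimetrically (o-cresolphthalein complexone) at 0, 6, 12, 24 and 48 h post-dose; activity expressed as percent of 1,25-(OH)2D3.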

[1] = target: T1, Vitamin D3 receptor (Bos taurus) (UniProt Q28037); assay: Relative affinity for bovine thymus Vitamin D3 receptor (VDR)
T1 sequence (whole entry): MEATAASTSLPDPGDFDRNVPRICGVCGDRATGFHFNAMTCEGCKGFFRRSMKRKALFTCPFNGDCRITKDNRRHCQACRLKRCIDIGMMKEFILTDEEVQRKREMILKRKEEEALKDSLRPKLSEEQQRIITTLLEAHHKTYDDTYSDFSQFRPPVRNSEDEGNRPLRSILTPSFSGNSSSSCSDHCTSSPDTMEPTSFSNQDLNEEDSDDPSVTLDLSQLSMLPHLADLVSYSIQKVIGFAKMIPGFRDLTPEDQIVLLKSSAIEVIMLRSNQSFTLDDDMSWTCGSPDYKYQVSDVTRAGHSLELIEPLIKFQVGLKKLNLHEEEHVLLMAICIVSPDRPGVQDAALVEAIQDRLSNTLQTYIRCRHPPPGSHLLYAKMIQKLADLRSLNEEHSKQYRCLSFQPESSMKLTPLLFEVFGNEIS
Outline: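 Bovine thymus VDR in 0.05 M phosphate pH 7.4, 0.3 M KCl, 5 mM DTT; incubated with 0.1 nM [3H]-1,25-(OH)2D3 plus graded analogue, 19 h at 4 °C. Dextran-coated charcoal separation 20 min at 4 °C, centrifuge 1000g 10 min, supernatant counted; duplicate. Relative affinity at 50% displacement, as percent of 1,25-(OH)2D3.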

C3H 10T1/2 = assay: Cells were harvested and were assayed for luciferase and -galactosidase activities (Transcriptional activity); format: functional, Mus musculus
Outline: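 10T1/2 cells in DMEM with 10% charcoal-stripped FBS, 37 °C, 5% CO2; calcium-phosphate transfection 12 h with SPP×3-TK-LUC reporter, pCMX-β-GAL internal control, pUC18 carrier. Ligand 10^-11 to 10^-7 M for 48 h; luciferase normalized to β-galactosidase, duplicate points. Relative activity taken at ED50, as percent of 1,25-(OH)2D3.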

HL-60 = assay: Differentiation activity of human promyelocytic leukemia cells (HL-60) determined by an NBT reduction assay method; format: functional

Row | SMILES | Activity [1] | Activity (Rattus norvegicus) | Activity (C3H 10T1/2) | Activity (HL-60)
1 | C=C1/C(=C\C=C2/CCC[C@]3(C)[C@@H]([C@@H](C)[C@H](C)CCC(C)(C)O)CC[C@@H]23)C[C@@H](O)C[C@@H]1O | 1100% | 220% | 10000% | 12000%
2 | C=C1/C(=C\C=C2/CCC[C@]3(C)[C@@H]([C@H](C)CCCC(C)(C)O)CC[C@@H]23)C[C@@H](O)C[C@@H]1O [CALCITRIOL] | 100% | 100% | 100% | 100%

Second part, led by results:

Row | Activity [1] | SMILES | Activity (Rattus norvegicus) | Activity (C3H 10T1/2) | Activity (HL-60)
3 | 0.2% | C=C1/C(=C\C=C2/CCC[C@]3(C)[C@@H]([C@@H](C)[C@H](/C=C/CCC(C)(C)O)CC)CC[C@@H]23)C[C@@H](O)C[C@@H]1O | 38% | 33% | 77%
4 | 14% | C=C1/C(=C\C=C2/CCC[C@]3(C)[C@@H]([C@@H](C)[C@@H](/C=C/CCC(C)(C)O)CC)CC[C@@H]23)C[C@@H](O)C[C@@H]1O | 140% | 2500% | 9800%
5 | 0.4% | C=C1/C(=C\C=C2/CCC[C@]3(C)[C@@H]([C@@H](C)[C@@H](C)CCC(C)(C)O)CC[C@@H]23)C[C@@H](O)C[C@@H]1O | 5% | 3% | 8%
